What was measured:
Conditions in all cases: stereoisomer not certain
[1] = system: O2AK2 S99N
Procedure, shortened: (§1)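 Whether a receptor–molecule pair is responsive (active) rests on the original authors' judgment that its measured signal was statistically different from baseline. Pairs without that judgment are non-responsive (inactive). Sources used varied assay methods, commonly transient luciferase assays in mammalian cell lines.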

[2] = system: O2T11
Procedure, shortened: as §1

[3] = system: O2T27 L36V V134D
Procedure, shortened: as §1

[4] = system: O2T29 Q24R
O2T29 Q24R, sequence (as listed by the source, stated change not applied): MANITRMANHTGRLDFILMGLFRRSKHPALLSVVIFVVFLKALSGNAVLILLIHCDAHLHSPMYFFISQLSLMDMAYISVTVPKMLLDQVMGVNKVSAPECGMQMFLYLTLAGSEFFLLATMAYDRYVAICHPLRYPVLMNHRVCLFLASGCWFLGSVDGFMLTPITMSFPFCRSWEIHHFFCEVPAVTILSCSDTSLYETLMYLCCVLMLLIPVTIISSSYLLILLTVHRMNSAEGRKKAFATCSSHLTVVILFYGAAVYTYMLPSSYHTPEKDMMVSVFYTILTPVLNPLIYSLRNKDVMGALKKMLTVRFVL
Procedure, shortened: as §1

[5] = system: O2T33 A169V
O2T33 A169V, sequence (as listed by the source, stated change not applied): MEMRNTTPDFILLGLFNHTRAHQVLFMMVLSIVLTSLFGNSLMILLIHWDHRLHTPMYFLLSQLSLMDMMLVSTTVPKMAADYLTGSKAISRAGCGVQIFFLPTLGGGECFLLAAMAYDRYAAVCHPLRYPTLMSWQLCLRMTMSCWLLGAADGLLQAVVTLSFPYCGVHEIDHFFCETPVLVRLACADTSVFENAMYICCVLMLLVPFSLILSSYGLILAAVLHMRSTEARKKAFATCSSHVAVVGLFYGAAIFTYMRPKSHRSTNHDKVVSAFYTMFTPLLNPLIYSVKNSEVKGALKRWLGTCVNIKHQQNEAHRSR
Procedure, shortened: as §1

[6] = system: O2T33 G297E I309L
Procedure, shortened: as §1

[7] = system: O2T34 Q6P R267P
Procedure, shortened: as §1

[8] = system: O2T34 R267P
O2T34 R267P, sequence (as listed by the source, stated change not applied): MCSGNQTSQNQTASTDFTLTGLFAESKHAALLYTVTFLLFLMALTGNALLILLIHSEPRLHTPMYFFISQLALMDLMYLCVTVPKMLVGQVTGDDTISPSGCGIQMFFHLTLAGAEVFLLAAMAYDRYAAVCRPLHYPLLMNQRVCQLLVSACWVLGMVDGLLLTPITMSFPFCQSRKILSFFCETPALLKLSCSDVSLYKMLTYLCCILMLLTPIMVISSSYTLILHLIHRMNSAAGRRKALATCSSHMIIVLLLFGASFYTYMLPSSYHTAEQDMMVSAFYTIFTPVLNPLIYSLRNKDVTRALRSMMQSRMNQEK
Procedure, shortened: as §1

[9] = system: O4A47
O4A47, sequence (as listed by the source): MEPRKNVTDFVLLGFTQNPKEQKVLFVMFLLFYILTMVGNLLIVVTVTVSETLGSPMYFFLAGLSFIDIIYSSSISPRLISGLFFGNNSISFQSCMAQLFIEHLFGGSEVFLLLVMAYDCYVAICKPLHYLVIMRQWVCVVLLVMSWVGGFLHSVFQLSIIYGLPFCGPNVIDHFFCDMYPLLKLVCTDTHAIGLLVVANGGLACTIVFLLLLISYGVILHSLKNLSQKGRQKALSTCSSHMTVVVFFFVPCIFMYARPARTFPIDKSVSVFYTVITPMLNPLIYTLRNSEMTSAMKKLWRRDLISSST
Procedure, shortened: as §1

[10] = system: O4C46 S240F C252Y K288R
Procedure, shortened: as §1

[11] = system: O4F15 A272T
O4F15 A272T, sequence (as listed by the source, stated change not applied): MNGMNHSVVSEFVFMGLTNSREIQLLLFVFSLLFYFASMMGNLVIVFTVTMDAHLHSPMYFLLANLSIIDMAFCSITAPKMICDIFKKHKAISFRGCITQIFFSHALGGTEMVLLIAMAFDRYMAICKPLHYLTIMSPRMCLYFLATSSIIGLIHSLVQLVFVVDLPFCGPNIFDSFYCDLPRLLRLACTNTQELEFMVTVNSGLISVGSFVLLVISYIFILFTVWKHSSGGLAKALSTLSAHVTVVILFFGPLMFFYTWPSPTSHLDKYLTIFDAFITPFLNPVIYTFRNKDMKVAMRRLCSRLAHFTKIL
Procedure, shortened: as §1

[12] = system: O4F15 S149F
O4F15 S149F, sequence (as listed by the source, stated change not applied): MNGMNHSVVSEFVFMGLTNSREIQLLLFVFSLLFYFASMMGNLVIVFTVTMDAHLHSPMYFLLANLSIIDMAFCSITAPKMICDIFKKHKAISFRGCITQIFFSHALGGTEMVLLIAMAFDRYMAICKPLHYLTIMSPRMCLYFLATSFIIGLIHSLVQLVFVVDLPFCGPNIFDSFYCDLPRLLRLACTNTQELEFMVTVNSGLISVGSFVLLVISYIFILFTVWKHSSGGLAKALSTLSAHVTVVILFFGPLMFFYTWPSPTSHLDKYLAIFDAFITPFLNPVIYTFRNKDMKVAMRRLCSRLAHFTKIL
Procedure, shortened: as §1

[13] = system: O4F17
Procedure, shortened: as §1
Target sequence in this assay (as listed by the source): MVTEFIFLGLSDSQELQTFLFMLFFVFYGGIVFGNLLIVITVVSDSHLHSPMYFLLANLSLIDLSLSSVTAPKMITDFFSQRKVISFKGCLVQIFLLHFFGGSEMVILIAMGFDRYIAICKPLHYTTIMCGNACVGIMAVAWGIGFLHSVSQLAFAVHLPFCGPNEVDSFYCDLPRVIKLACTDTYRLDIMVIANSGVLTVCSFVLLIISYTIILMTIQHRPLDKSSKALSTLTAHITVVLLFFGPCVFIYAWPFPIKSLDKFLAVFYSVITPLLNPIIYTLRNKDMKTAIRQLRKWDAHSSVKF

[14] = system: O4F17; remark: listed apart in the source
Procedure, shortened: as §1
Target sequence in this assay (as listed by the source): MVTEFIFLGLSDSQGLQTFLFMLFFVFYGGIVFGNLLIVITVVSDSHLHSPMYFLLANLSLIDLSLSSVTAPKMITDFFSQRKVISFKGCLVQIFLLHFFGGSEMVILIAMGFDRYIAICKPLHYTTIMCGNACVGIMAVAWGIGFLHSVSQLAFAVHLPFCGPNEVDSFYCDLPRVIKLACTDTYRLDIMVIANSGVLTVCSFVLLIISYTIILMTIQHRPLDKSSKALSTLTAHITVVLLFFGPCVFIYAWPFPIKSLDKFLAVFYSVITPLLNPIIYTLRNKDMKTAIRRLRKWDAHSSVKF

[15] = system: O4F21 F44L
O4F21 F44L, sequence (as listed by the source, stated change not applied): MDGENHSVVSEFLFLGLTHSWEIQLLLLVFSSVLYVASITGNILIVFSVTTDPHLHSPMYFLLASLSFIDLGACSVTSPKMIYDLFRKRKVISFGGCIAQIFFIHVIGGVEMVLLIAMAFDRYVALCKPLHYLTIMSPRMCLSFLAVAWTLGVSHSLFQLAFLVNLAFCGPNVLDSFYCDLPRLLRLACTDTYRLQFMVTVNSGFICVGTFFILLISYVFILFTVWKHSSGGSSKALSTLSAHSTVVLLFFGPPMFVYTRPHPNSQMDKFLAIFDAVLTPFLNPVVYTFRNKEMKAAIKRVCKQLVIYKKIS
Procedure, shortened: as §1

[16] = system: O51A7 E8D
O51A7 E8D, sequence (as listed by the source): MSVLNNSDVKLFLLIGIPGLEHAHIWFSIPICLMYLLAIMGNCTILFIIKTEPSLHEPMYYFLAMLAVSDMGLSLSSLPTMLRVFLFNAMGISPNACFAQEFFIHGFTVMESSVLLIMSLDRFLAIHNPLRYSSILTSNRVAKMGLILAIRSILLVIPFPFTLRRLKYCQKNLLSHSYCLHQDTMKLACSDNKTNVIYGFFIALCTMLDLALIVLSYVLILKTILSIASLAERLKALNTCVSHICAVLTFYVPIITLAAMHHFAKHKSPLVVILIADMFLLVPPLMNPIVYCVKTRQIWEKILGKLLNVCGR
Procedure, shortened: as §1

[17] = system: O51B2 C120R C209S P283S
Procedure, shortened: as §1

[18] = system: O51B4 M147T
O51B4 M147T, sequence (as listed by the source, stated change not applied): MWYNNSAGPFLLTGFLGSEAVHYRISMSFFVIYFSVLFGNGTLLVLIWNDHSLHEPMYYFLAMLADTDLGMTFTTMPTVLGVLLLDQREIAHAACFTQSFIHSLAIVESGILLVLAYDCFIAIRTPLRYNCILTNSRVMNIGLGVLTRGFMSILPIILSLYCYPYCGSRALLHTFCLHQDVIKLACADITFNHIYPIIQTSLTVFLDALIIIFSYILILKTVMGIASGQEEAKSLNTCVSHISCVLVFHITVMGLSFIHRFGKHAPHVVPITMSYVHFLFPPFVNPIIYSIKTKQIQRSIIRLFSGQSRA
Procedure, shortened: as §1

[19] = system: O51B4
O51B4, sequence (as listed by the source): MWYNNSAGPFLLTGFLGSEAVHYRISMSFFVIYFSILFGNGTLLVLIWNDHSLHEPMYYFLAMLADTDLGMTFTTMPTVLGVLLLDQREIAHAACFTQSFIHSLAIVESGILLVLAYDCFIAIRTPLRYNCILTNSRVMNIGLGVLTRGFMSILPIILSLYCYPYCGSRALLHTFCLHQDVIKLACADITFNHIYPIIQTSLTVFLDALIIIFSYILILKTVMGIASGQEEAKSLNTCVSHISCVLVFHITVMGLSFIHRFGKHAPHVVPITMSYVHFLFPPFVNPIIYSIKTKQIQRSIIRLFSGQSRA
Procedure, shortened: as §1

[20] = system: O51B5 G5S I102T P160L
Procedure, shortened: as §1

Measured: odorant receptor agonist call;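 further: active if original authors judged signal statistically different from baseline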

O2AK2 S99N, sequence (as listed by the source, stated change not applied): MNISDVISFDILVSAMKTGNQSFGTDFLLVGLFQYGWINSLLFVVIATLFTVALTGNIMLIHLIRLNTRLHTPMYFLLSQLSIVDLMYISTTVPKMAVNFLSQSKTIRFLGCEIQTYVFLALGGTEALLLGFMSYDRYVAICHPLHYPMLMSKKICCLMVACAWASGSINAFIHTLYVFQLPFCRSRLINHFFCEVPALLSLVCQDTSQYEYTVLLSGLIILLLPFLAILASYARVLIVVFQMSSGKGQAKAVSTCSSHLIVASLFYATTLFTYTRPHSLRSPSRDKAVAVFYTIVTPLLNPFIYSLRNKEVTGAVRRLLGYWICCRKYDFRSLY
O2T11, sequence (as listed by the source): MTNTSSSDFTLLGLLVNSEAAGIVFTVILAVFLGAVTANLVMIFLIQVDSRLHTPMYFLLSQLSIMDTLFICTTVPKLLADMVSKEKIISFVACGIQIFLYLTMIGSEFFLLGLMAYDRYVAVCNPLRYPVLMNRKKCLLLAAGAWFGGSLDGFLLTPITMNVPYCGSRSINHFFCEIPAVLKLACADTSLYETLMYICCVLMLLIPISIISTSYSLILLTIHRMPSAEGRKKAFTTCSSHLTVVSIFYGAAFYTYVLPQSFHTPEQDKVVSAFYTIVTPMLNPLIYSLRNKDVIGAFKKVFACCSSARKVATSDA

C=CCOC(=O)Cc1ccccc1
inactive: [1] | [2] | [3] | [4] | [5] | [6] | [7] | [8] | [9] | [10] | [11] | [12] | [13] | [14] | [15] | [16] | [17] | [18] | [19] | [20]
